Source: PubChem BioAssay (several laboratories)
The sample as a whole holds a higher share of hits than the screen did.
DAT uptake mod = modulates human dopamine transporter uptake under cocaine; LLC-PK1 hDAT cells, [14C]-dopamine uptake with cocaine IC80; actives deviate in either direction; B-score at 10 µM; 110,000 tested, 1.3% active;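 active = Z score or B-score, a plate-position-corrected score, falls beyond the plate's 99.7% confidence bounds, in either direction; inactive = both scores lie inside the 99.7% bounds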;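 also: scored against the spread of the other compound wells on the same plate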
Target sequence (Q01959 whole entry, looked up): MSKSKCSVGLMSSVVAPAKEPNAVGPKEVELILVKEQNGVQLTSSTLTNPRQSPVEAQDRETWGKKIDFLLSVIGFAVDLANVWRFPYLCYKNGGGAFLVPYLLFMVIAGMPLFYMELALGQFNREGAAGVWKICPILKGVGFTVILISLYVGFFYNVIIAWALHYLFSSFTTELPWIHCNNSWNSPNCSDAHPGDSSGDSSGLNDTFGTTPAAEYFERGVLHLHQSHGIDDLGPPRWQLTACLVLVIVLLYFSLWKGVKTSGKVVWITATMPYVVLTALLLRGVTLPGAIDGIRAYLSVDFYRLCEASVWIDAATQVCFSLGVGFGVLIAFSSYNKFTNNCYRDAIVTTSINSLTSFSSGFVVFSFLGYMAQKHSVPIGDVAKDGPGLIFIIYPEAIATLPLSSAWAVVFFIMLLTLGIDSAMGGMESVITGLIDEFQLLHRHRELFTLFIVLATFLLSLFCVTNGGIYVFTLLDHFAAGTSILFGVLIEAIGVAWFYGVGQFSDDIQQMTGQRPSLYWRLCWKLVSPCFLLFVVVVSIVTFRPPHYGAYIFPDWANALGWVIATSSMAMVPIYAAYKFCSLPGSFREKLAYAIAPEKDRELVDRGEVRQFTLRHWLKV
HEK293 NFkB inh = inhibitors of the PMA/ionomycin-induced NF-kB reporter in HEK293 cells | HEK-293 NF-kB luciferase reporter, luminescence | inhibition, % at 3 µM | 62,000 tested, 0.21% active | AID 465;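 active = inhibition above the mean of all tested compounds plus 3 SD, cut at about 40% in these data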;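 also: 0% = stimulated DMSO wells and 100% = 10 µM reference inhibitor 5653914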
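System – HEK-293 cells with stable firefly luciferase reporter driven by four HIV NF-kB elements · Doses – one dose, 3 µM · Schedule – 1 h compound pre-incubation, 16 h PMA/ionomycin at 37 °C · Technique – luminescence from luciferase substrate reagent · Measure – percent inhibition normalized per plate to DMSO and reference-inhibitor controls · Replicates – tested once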
D1 mod = allosterically modulates the human D1 dopamine receptor | P21728 | 58,000 tested, 5.9% active | HEK293 D1, CRE-luciferase, dopamine EC30 potentiation; actives deviate in either direction | B-score at 10 µM;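 active = luminescence count or its row- and column-corrected plate score outside the 99.7% band of the plate's sample wells, on either side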
AP complement = alternative pathway complement inhibition, orthogonal assay; inhibition, % at 5 µM; AID 1235; 62,000 tested, 0.08% active; Human serum alternative complement pathway, LPS-coated ELISA, C3 deposition; tested in compound mixtures;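 active = inhibition above 30% in each of the two pooled mixtures holding the compound, so the lower value exceeds 30%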;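 also: 0% = serum in Mg-EGTA without compound and 100% = EDTA serum blank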
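Test system: human serum complement alternative pathway, C3 deposition onto LPS / Medium: Mg2+-EGTA GVB++ buffer containing human serum at 1:15 dilution / Probe or stimulus: Plate-bound LPS / Times: 1 h at 37 °C / Signal: ELISA with HRP anti-human C3 antibody, TMB substrate, absorbance 450 nm / Measure: percent inhibition / Repeats: two pool placements per compound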
E coli RNAP = blocks E. coli RNA polymerase transcription; P0A8V2; inhibition, %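 (tested at 10 µM)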; 62,000 tested, 0.2% active; fluorescence transcription assay; in the data active = inhibition above about 20%;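 also: 0% = enzyme without compound and 100% = no enzyme blank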
D1 mod confirm = confirmation of human D1 dopamine receptor allosteric modulators | shares compounds with D1 mod | HEK293 D1 CRE-luciferase, dopamine EC30 potentiation; stronger effect = higher value | luminescence at 10 µM | 2,200 tested, 88% active;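 active = luminescence in either of two replicates above the same-plate mean plus 3 SD of the low-dose dopamine control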
D1 ag no DA = activates D1 CRE-luciferase signal without dopamine present | 1,900 tested, 0.8% active | shares compounds with D1 mod | luminescence at 10 µM | HEK293 D1 CRE-luciferase, luminescence, no dopamine; stronger effect = higher value; in the data active = luminescence above about 3900
Isoprot counter = isoproterenol response counter-screen activity for D1 modulators. shares compounds with D1 mod. HEK293 D1 CRE-luciferase, isoproterenol EC30 counter-screen. calls only at 10 µM. 2,200 tested, 63% active. AID 647;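 active = luminescence in either replicate above plate mean of wells with a partly effective reference agonist dose plus 3 SD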;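 also: isoproterenol raises cAMP through native beta-adrenoceptor Gs so signal bypasses D1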
Starred values were filed as active, the others as inactive.

How did O=C(OCCCCN1C(=O)c2ccccc2C1=O)c1n[nH]c2ccccc12 do in these assays?
DAT uptake mod: -0.15; HEK293 NFkB inh: 4; D1 mod: 5.1*; AP complement: 17; E coli RNAP: 8; D1 mod confirm: 7836*; D1 ag no DA: 1704; Isoprot counter: inactive

What do the screens show for `CSc1nc(NC(C)(C)C)nc(N2CCOCC2)n1`?
DAT uptake mod: -1.8; HEK293 NFkB inh: 12; D1 mod: 15*; AP complement: 4; E coli RNAP: 13; D1 mod confirm: 15276*; D1 ag no DA: 1464; Isoprot counter: active

Results for O=C(c1ccccc1)N(Cc1ccccc1)c1ccccn1 ?
DAT uptake mod: -0.6; HEK293 NFkB inh: 8; D1 mod: 5.8*; AP complement: 22; D1 mod confirm: 9876*; Isoprot counter: inactive

Results for O=C(O)c1ccc(COCC(F)(F)C(F)F)o1 ?
DAT uptake mod: 0.61; AP complement: 15; E coli RNAP: 5

How did Cc1cccc(-c2noc(CN(C(=O)c3ccc4c(c3)OCO4)C(C)C)n2)c1 do in these assays?
DAT uptake mod: 0.57; HEK293 NFkB inh: 7; D1 mod: -0.019; AP complement: -3; E coli RNAP: 8

What do the screens show for `c1ccc(Oc2nc(NCc3ccco3)nc(NCc3ccco3)n2)cc1`?
DAT uptake mod: -1.7; HEK293 NFkB inh: 22; D1 mod: 5.2*; AP complement: 9; E coli RNAP: 7; D1 mod confirm: 11736*; D1 ag no DA: 1696; Isoprot counter: active

How did NC(=O)c1cc(-c2ccccc2)nc(N2CCCCCC2)n1 do in these assays?
DAT uptake mod: 0.24; HEK293 NFkB inh: 9; D1 mod: 2.7*; AP complement: 4; E coli RNAP: 4; D1 mod confirm: 6540*; D1 ag no DA: 1320; Isoprot counter: inactive

Results for O=C(Cc1nn[nH]n1)NCc1ccccc1Cl ?
DAT uptake mod: -0.02; HEK293 NFkB inh: 11; D1 mod: 0.3; AP complement: 11; E coli RNAP: 0

Results for CC(=O)N(C)c1ccc(OCC(O)Cn2c3ccc(Cl)cc3c3cc(Cl)ccc32)cc1 (stereo unspecified) ?
DAT uptake mod: -0.26

How did COC(=O)c1ccc(CNC(=O)COc2ccccc2Br)o1 do in these assays?
DAT uptake mod: 0.42; HEK293 NFkB inh: 11; D1 mod: -0.33; AP complement: 1; E coli RNAP: 5

How did CCn1c(=NC(=O)CN2C(=O)CCC2=O)sc2c(OC)ccc(OC)c21 do in these assays?
DAT uptake mod: 0.03; HEK293 NFkB inh: -2; D1 mod: 5.4*; AP complement: 10; E coli RNAP: 2; D1 mod confirm: 11544*; Isoprot counter: inactive

Results for COc1ccc(C2(C)NC(=O)N(Cc3cc(Cl)cc4c3OCOC4)C2=O)cc1OC (stereo unspecified) ?
DAT uptake mod: 0.55; HEK293 NFkB inh: 12; D1 mod: 10*; AP complement: 0; E coli RNAP: 4; D1 mod confirm: 22312*; D1 ag no DA: 1836; Isoprot counter: active

How did CC(C)(C)SCCNC(=O)c1ccc(NS(C)(=O)=O)cc1 do in these assays?
DAT uptake mod: 0.25; HEK293 NFkB inh: -6; D1 mod: 0.77; AP complement: -17; E coli RNAP: 5

How did C=CCNC(=O)c1onc(CSc2ccc(F)c(F)c2)c1C(=O)NCC=C do in these assays?
DAT uptake mod: 0.19
